Source: paper PMC4161670 (Molecular Psychiatry, 2014)
Blank lines part the entries; values can stand above or below the substance they belong to. Bridge positions count the residues as written; N and C are the ends. Ends that are not written are not given here.

Legend:
Dutch APP mice = assay: Serum Aβ after a single injection; assay type: in vivo, mouse; conditions: single i.p. 200 μg kg^-1
Tg2576 mice = assay: APP processing in brain; assay type: in vivo, mouse; conditions: Tg2576, chronic treatment, western blot 6E10, n = 6 per group
Summary of the method: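 Tg2576 females, 9 months old, given test compound at 200 μg kg−1 i.p. or PBS once daily for 10 weeks; n=6 per group for blots. Brain proteins were fractionated into TBS-soluble, TBS-X and formic acid fractions. Reduced SDS-PAGE and western blot used human APP-specific 6E10. Full-length APP and C99 were quantitated from the TBS-X fraction and sAPP from the TBS-soluble fraction. Mean±s.e.; t-tests.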

[1] = cited from earlier work
5XFAD mice = assay: Serum Aβ after a single injection; assay type: in vivo, mouse
Summary of the method: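 Female 5XFAD mice got a single i.p. injection of test compound or PBS. Serum was drawn before and after injection. Aβ1–42 was measured by sandwich ELISA: 21F12 capture, biotinylated N-terminal detection, streptavidin-alkaline phosphatase and a fluorescent substrate. Samples were diluted twofold to fivefold. Lowest detection level was 1.6 pg ml−1, from a standard curve.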

recombinant BACE1 = recombinant BACE1 (Homo sapiens, UniProt P56817); assay: In vitro BACE1 activity assay; assay type: biochemical
Sequence of recombinant BACE1 (P56817 46-501, species assumed): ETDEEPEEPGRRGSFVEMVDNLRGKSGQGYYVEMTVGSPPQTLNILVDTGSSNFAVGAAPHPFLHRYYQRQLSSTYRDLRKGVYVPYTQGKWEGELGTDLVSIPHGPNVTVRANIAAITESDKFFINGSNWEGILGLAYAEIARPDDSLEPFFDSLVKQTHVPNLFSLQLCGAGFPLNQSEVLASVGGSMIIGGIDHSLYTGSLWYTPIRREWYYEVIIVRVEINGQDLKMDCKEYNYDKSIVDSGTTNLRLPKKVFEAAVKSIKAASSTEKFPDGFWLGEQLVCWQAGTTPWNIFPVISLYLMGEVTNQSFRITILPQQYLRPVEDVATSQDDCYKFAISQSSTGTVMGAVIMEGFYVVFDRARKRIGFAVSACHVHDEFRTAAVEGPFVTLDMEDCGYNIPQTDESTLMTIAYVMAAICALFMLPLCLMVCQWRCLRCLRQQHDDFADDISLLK

[2] = cited from earlier work; remark: listed apart in the source

inhibition of BACE1 activity (recombinant BACE1; purified BACE1, dose-dependent, concentration not given): 70%
Substance: Amylin (KCNTATCATQRLANFLVHSSNNFGAILSSTNVGSNTY; not fully specified (C-terminus, bridges); cysteine pairing not given here; UniProt P10997 34-70, looked up)
change of serum Aβ1-40 and Aβ1-42 after one injection (in words) (Dutch APP mice): provoked a surge of Aβ1–40 but not of Aβ1–42 in the blood | level of APP fragment C99 in brain versus controls (in words) (Tg2576 mice): lower levels of the APP processing fragments C99 | passage of the blood-brain barrier (in words) [1]: passes through the blood–brain barrier (BBB) easily | change of serum Aβ after i.c.v. versus i.p. injection (in words) (5XFAD mice; single i.c.v. 200 μg kg^-1 vs single i.p. 200 μg kg^-1, P=0.03): much greater surge of Aβ in serum than a peripheral i.p. injection | change of serum Aβ1-42 and Aβ1-40 after one injection (in words) (5XFAD mice; single i.p. 200 μg kg^-1): increased level of Aβ1–42 but not of Aβ1–40 in serum | dose dependence of serum Aβ1-42 change after challenge (in words) (5XFAD mice; single i.p. challenge, Figure 3e): dose dependent

Substance: Pramlintide (KCNTATCATQRLANFLVHSSNNFGPILPPTNVGSNTY-NH2; disulfide 2-7; chains of the INN, looked up)
aggregation (in words) [2]: does not form aggregates | level of APP fragment C99 in brain versus controls (in words) (Tg2576 mice): did not reduce C99 levels | ability to inhibit BACE1 activity (in words) (recombinant BACE1; purified BACE1, same assay as amylin): little or no ability to inhibit BACE1 activity
